Test results reported in ChEMBL document CHEMBL1131069 (J Med Chem, 1998).

Legend:
Mus musculus [1] = assay: Anticonvulsant activity determined at 30 minutes after the administration of compound using MES test. (++= signify activity at 100 mg/kg); format: functional, organism-based; set-up: dose 100 mg/kg
Summary of the method: (§1)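 Male CF-1 albino mice (18-25 g) dosed intraperitoneally at 30, 100 or 300 mg/kg. Protection against maximal electroshock-induced seizures was scored 30 min or 4 h after dosing.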

[2] = Neurotoxicity determined at 30 minutes after the administration of compound by rotarod test.(- denotes activity at 300 mg/kg); format: toxicity, organism-based; set-up: dose 300 mg/kg; conditions: mouse, in vivo, 0.5 h
Summary of the method: (§2)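 Male CF-1 mice dosed ip at 30, 100 or 300 mg/kg and tested 30 min or 4 h later on a 1-in. knurled rod turning at 6 rpm. A deficit was failure to stay on the rod for 1 min in each of three trials. Coding: ++ 100, + 300 mg/kg; - means none at 300 mg/kg.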

Rattus norvegicus [3] = assay: Toxicity was determined in rats at a dose of 30 mg/kg after 4 hour. (+ denotes activity in 0-25% of administered animals).; format: functional, organism-based; set-up: dose 30 mg/kg
Summary of the method: (§3)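 Male Sprague-Dawley rats given a single oral dose of 30 mg/kg and assessed for toxicity 4 h after dosing, with at least four animals per time point. Score is the fraction of animals affected (+ 0-25%); - means no toxicity.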

Rattus norvegicus [4] = assay: Anticonvulsant activity was determined in rats at a dose of 30 mg/kg after 1 hour by MES test. (+ denotes activity in 0-25% of administered animals).; format: functional, organism-based; set-up: dose 30 mg/kg
Rattus norvegicus [5] = assay: Anticonvulsant ED50 activity by MES test in rats dosed orally; format: functional; conditions: po
Summary of the method: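 Male Sprague-Dawley rats (100-150 g) dosed orally. ED50 is the dose protecting 50% of animals against maximal electroshock-induced seizures. […]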

Mus musculus [6] = assay: Anticonvulsant activity determined at 4 hours after the administration of compound using MES test.(++= signify activity at 100 mg/kg); format: functional, organism-based; set-up: dose 100 mg/kg; summary of the method: as §1
[7] = Apparent IC50 value by [3H]batrachotoxinin-A-20-alpha-benzoate-binding test performed in rat brain synaptosomes; format: subcellular
Summary of the method: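 Rat brain synaptosomes, about 400 µg protein per assay, incubated 2 h at 37 °C, pH 7.4, in choline chloride/HEPES/glucose/KCl medium with 10 nM [³H]batrachotoxinin-A-20α-benzoate and scorpion venom. Stopped with cold-free choline chloride/HEPES/CaCl₂/MgSO₄ washes, filtered on GF/B, bound radioactivity counted. Protein by Bradford. Apparent IC50 from quadruplicate measurements, mean ± SD.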

[8] = Neurotoxicity determined at 4 hours after the administration of compound by rotarod test (- denotes activity at 300 mg/kg); format: toxicity, organism-based; set-up: dose 300 mg/kg; conditions: mouse, in vivo; summary of the method: as §2
Rattus norvegicus [9] = assay: Anticonvulsant activity was determined in rats at a dose of 30 mg/kg after 4 hour by MES test. (+ denotes activity in 0-25% of administered animals).; format: functional, organism-based; set-up: dose 30 mg/kg
[10] = Neurotoxicity determined at 4 hours after the administration of compound by rotarod test (+ = signify activity at 300 mg/kg); format: toxicity, organism-based; set-up: dose 300 mg/kg; conditions: mouse, in vivo; summary of the method: as §2
[11] = Toxicity was determined in rats at a dose of 30 mg/kg after 4 hour. (- denotes no activity in administered animals).; format: organism-based; set-up: dose 30 mg/kg; conditions: rat, in vivo; summary of the method: as §3
[12] = Neurotoxicity determined at 30 minutes after the administration of compound by rotarod test.(+ = signify activity at 300 mg/kg); format: toxicity, organism-based; set-up: dose 300 mg/kg; conditions: mouse, in vivo, 0.5 h; summary of the method: as §2
Mus musculus [13] = assay: Anticonvulsant activity determined at 30 minutes after the administration of compound using MES test. (+ = signify activity at 300 mg/kg); format: functional, organism-based; set-up: dose 300 mg/kg; summary of the method: as §1
Rattus norvegicus [14] = assay: Anticonvulsant activity was determined in rats at a dose of 30 mg/kg after 1 hour by MES test. (++ denotes activity in 25-50% of administered animals).; format: functional, organism-based; set-up: dose 30 mg/kg
Rattus norvegicus [15] = assay: Anticonvulsant activity was determined in rats at a dose of 30 mg/kg after 2 hour by MES test. (+ denotes activity in 0-25% of administered animals).; format: functional, organism-based; set-up: dose 30 mg/kg
[16] = Neurotoxicity determined at 4 hours after the administration of compound by rotarod test(- denotes activity at 300 mg/kg); format: toxicity, organism-based; set-up: dose 300 mg/kg; conditions: mouse, in vivo; summary of the method: as §2
[17] = Toxicity was determined in rats at a dose of 30 mg/kg after 4 hour (- denotes no activity in administered animals).; format: organism-based; set-up: dose 30 mg/kg; conditions: rat, in vivo; summary of the method: as §3
Mus musculus [18] = assay: Anticonvulsant activity determined at 4 hours after the administration of compound using MES test.(+ = signify activity at 300 mg/kg); format: functional, organism-based; set-up: dose 300 mg/kg; summary of the method: as §1
Rattus norvegicus [19] = assay: Anticonvulsant activity was determined in rats at a dose of 30 mg/kg after 1 hour by MES test. (++++ denotes activity in 75-100% of administered animals); format: functional, organism-based; set-up: dose 30 mg/kg
Rattus norvegicus [20] = assay: Anticonvulsant activity was determined in rats at a dose of 30 mg/kg after 4 hour by MES test. (++++ denotes activity in 75-100% of administered animals); format: functional, organism-based; set-up: dose 30 mg/kg
Mus musculus [21] = assay: Anticonvulsant activity determined at 4 hours after the administration of compound using sc Ptz test.(+ = signify activity at 300 mg/kg); format: functional, organism-based; set-up: dose 300 mg/kg
Summary of the method: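 Male CF-1 mice (18-25 g) dosed ip at 30, 100 or 300 mg/kg. Pentylenetetrazol in 0.9% NaCl was injected sc at 0.01 mL/g. Tests were run 30 min or 4 h after dosing.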

[22] = Neurotoxicity determined at 4 hours after the administration of compound by rotarod test(+ = signify activity at 300 mg/kg); format: toxicity, organism-based; set-up: dose 300 mg/kg; conditions: mouse, in vivo; summary of the method: as §2

Compound: Cc1cccc(C)c1N1C(=O)c2ccc(O)cc2C1=O
- Activity (Mus musculus [1]): activity in 0-25% of administered animals
- Activity [2]: activity in 0-25% of administered animals
- Activity (Rattus norvegicus [3]): activity in 0-25% of administered animals
- Activity (Rattus norvegicus [4]): activity in 0-25% of administered animals
- ED50 (Rattus norvegicus [5]): 369 µmol/kg
- Activity (Mus musculus [6]): activity in 0-25% of administered animals
- IC50 [7]: 1.86 µM
- Activity [8]: activity in 0-25% of administered animals
- Activity (Rattus norvegicus [9]): activity in 0-25% of administered animals

Compound: CC1(C)CC(NC(=O)c2ccc([N+](=O)[O-])cc2)CC(C)(C)N1
- Activity [10]: signifies activity at 300 mg/kg
- ED50 (Rattus norvegicus [5]): > 650 µmol/kg
- Activity [11]: signifies activity at 300 mg/kg
- IC50 [7]: 25.8 µM
- Activity [12]: signifies activity at 300 mg/kg
- Activity (Mus musculus [13]): signifies activity at 300 mg/kg

Compound: Cc1cccc(C)c1NC(=O)c1ccc(O)cc1
- Activity (Rattus norvegicus [14]): activity in 0-25% of administered animals
- Activity [2]: activity in 0-25% of administered animals
- Activity (Rattus norvegicus [15]): activity in 0-25% of administered animals
- ED50 (Rattus norvegicus [5]): 284 µmol/kg
- Activity (Mus musculus [6]): activity in 0-25% of administered animals
- IC50 [7]: 0.35 µM
- Activity [16]: activity in 0-25% of administered animals
- Activity (Rattus norvegicus [9]): activity in 0-25% of administered animals
- Activity [17]: activity in 0-25% of administered animals

Compound: Cc1ccc(N)c(C)c1N1C(=O)c2ccccc2C1=O
- Activity (Mus musculus [18]): signifies activity at 300 mg/kg

Compound: Cc1cccc(C)c1N1C(=O)c2ccc([N+](=O)[O-])cc2C1=O
- Activity (Rattus norvegicus [19]): ++
- Activity (Mus musculus [1]): Activity at 300 mg/kg
- Activity [2]: Activity at 300 mg/kg
- Activity (Rattus norvegicus [20]): ++
- ED50 (Rattus norvegicus [5]): 131 µmol/kg
- Activity (Mus musculus [6]): Activity at 300 mg/kg
- IC50 [7]: 184 µM
- Activity (Mus musculus [21]): Activity at 300 mg/kg
- Activity [22]: Activity at 300 mg/kg
